Screening results from PubChem BioAssay.
NF-kB expr up – NF-kB expression increase, human neuronal cells. NF-kB reporter expression; hits give high values. fold change at 12.5 µM. 190,000 compounds, 1.6% hits. AID 1239; in the data active = fold change above about 3.3
STAT3 act – increases IL-6 driven STAT3 reporter signal. activation (% of control), % at 5.6 µM. U3A cells, IL-6 STAT3-luciferase reporter, luminescence; 100% = signal with IL-6 EC80 alone. AID 871. 190,000 compounds, 0.91% hits;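 active = activation above the screen-wide mean of compound activation plus 3 SD, cut at about 130% in these data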;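 also: 0% = background luminescence of wells with medium and substrate only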
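System – human U3A cells carrying STAT3-luciferase construct · Probe or stimulus – Interleukin-6, 33 ng/mL · Schedule – compound 1 h, then IL-6 6 h at 37 °C · Signal – luminescence from STAT3-driven luciferase reporter · Evaluation – percent of IL-6-only median luminescence · Benchmarks – IL-6-only high control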
STAT3 blocker – STAT3 signaling inhibition; inhibition, % at 5.5 µM; U3A cells, IL-6 STAT3-luciferase reporter, luminescence; host cell line lacks STAT1; AID 862; 190,000 compounds, 0.89% hits;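 active = inhibition above the mean inhibition across all screened compounds plus 3 SD, cut at about 44% in these data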;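 also: 0% = DMSO only wells and 100% = 100 µM nifuroxazide control wells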
STAT1 inh – reduces IFN-gamma driven STAT1 reporter signal; inhibition, % at 5.5 µM; 200,000 compounds, 0.35% hits; AID 920; NIH 3T3 STAT1-luciferase reporter, luminescence;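 active = inhibition above a set limit, the mean inhibition across all tested compounds plus 3 SD, cut at about 34% in these data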;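 also: 0% = IFN-gamma with DMSO and 100% = IFN-gamma with 300 µM nifuroxazide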
APP 5'UTR act – APP 5'UTR luciferase reporter activation | SH-SY5Y APP 5'UTR luciferase reporter, luminescence; zero percent = DMSO vehicle wells | 190,000 compounds, 1% hits | activation, % at 2 µM;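 active = activation above a set limit, based on mean plus 3 SD of controls, cut at about 140% in these data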
STAT1 activator – STAT1 signaling activation; 200,000 compounds, 2.6% hits; NIH 3T3 STAT1-luciferase reporter, IFN-gamma, luminescence; 100% = IFN-gamma alone, no compound; AID 932; activation (% of control), % at 5.5 µM;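 active = activation above the screen-wide mean activation plus 3 SD, cut at about 130% in these data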;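 also: raw ratio to IFN-gamma control signal so 100% means no change and 0% no light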
* marks the source's active call; other numbers are inactive results. Hits are enriched below; roughly 4.9% of the tested compounds scored in any of these assays.

For COc1ccc(-n2nc([N+](=O)[O-])c(=NCc3cccnc3)n2O)cc1 the results were NF-kB expr up 2.7, STAT3 act 103, STAT3 blocker -6, STAT1 inh -55, APP 5'UTR act 48 and STAT1 activator 149*.
Screening O=C(O)c1ccc(Nc2nc(-c3ccccc3)cs2)cc1 returned NF-kB expr up 4.7*, STAT3 act 105, STAT3 blocker -2, STAT1 inh -50, APP 5'UTR act 126 and STAT1 activator 145*.
O=C(CNC(=O)c1ccccc1C(=O)O)c1ccccc1 was read as NF-kB expr up 1.7, STAT3 act 89, STAT3 blocker 16, STAT1 inh -33, APP 5'UTR act 69 and STAT1 activator 130*.
For COc1ccc(NC(=O)COC(=O)CCCOc2ccc(Cl)cc2Cl)cc1Cl the results were NF-kB expr up 1.2, STAT3 act 99, STAT3 blocker 4, STAT1 inh 1, APP 5'UTR act 9 and STAT1 activator 99.
Screening Nc1cccc(-c2cn3cc(C(F)(F)F)cc(Cl)c3n2)c1 returned NF-kB expr up 6.8*, STAT3 act 108, STAT3 blocker -4, STAT1 inh -33 and STAT1 activator 130*.
COC(=O)c1sccc1NC(=O)c1cccc(OC)c1 was read as NF-kB expr up 1.1, STAT3 act 135*, STAT3 blocker -40, STAT1 inh 1, APP 5'UTR act -12 and STAT1 activator 99.
COC(=O)c1ccc(/C=N/Nc2nc3ccccc3[nH]2)cc1 was read as NF-kB expr up 1.3, STAT3 act 103, STAT3 blocker -4, STAT1 inh -41, APP 5'UTR act 57 and STAT1 activator 138*.
Screening Fc1ccccc1CSCc1nc2ccccc2[nH]1 returned NF-kB expr up 2.3, STAT3 act 118, STAT3 blocker -18, STAT1 inh -34, APP 5'UTR act 18 and STAT1 activator 131*.
`Cc1cccc2nc(CSc3ccc(Cl)cc3)cn12` gave STAT3 act 91, STAT3 blocker 16, STAT1 inh -34, APP 5'UTR act 102 and STAT1 activator 132*.
`Cc1ccc(C)c(-c2nc3cc(N)ccc3o2)c1` gave NF-kB expr up 1.1, STAT3 act 90, STAT3 blocker 16, STAT1 inh -13, APP 5'UTR act -22 and STAT1 activator 114.
`COc1cc(/C=N/NC(=O)CC#N)cc(Br)c1O` gave NF-kB expr up 0.99, STAT3 act 100, STAT3 blocker 6, STAT1 inh 3, APP 5'UTR act 6 and STAT1 activator 97.
COc1ccc(C(=O)Nc2sc3c(c2C#N)CCN(C(C)=O)C3)cc1 was read as NF-kB expr up 1.5, STAT3 act 71, STAT3 blocker 37, STAT1 inh 19, APP 5'UTR act 8 and STAT1 activator 82.
For COC(=O)/C=c1/sc2n(c1=O)CCN=2 the results were NF-kB expr up 1, STAT3 act 99, STAT3 blocker 4, STAT1 inh -3, APP 5'UTR act -4 and STAT1 activator 103.
For COc1ccc(C(=O)Nc2nc(-c3cccs3)cs2)cc1 the results were NF-kB expr up 1.5, STAT3 act 91, STAT3 blocker 17, STAT1 inh -41, APP 5'UTR act 84 and STAT1 activator 137*.
For CCCNc1nc(N)nc(-c2cc(Cl)ccc2OC)n1 the results were NF-kB expr up 0.82, STAT3 act 107, STAT3 blocker -8, STAT1 inh 3, APP 5'UTR act -6 and STAT1 activator 97.
Screening N/C(=N\OC(=O)Cc1cccc2ccccc12)c1ccccn1 returned NF-kB expr up 6.1*, STAT3 act 107, STAT3 blocker -1, STAT1 inh -25, APP 5'UTR act 109 and STAT1 activator 123.
Screening Cc1c(C(=O)N2CCN(c3ccc(F)cc3)CC2)sc2nc(-c3ccccc3)cn12 returned NF-kB expr up 1.1, STAT3 act 94, STAT3 blocker 12, STAT1 inh -1, APP 5'UTR act 18 and STAT1 activator 101.
For Cc1c(Cc2ccc3c(c2)OCO3)sc(NC(=O)C(C)(C)C)c1C#N the results were NF-kB expr up 1.5, STAT3 act 111, STAT3 blocker -4, STAT1 inh 12, APP 5'UTR act 4 and STAT1 activator 89.
CC(=O)Nc1ccc(-c2cc(-c3ccccc3)nc(-c3ccccc3)n2)cc1 was read as NF-kB expr up 1.7, STAT3 act 103, STAT3 blocker -5, STAT1 inh 8, APP 5'UTR act -9 and STAT1 activator 93.
For CC1(c2ccccc2Cl)NC(=O)N(CC(=O)NCc2ccco2)C1=O (configuration not stated) the results were NF-kB expr up 1.2, STAT3 act 101, STAT3 blocker 1, STAT1 inh 15, APP 5'UTR act 0 and STAT1 activator 86.
For Cn1nnc(-c2ccc(OCc3ccccc3F)cc2)n1 the results were NF-kB expr up 7.8*, STAT3 act 80, STAT3 blocker 28, STAT1 inh -24, APP 5'UTR act 138* and STAT1 activator 122.
`C(=C\c1nc(-c2ccncc2)no1)/c1ccccc1` gave STAT3 act 94, STAT3 blocker 13, STAT1 inh -54, APP 5'UTR act 116 and STAT1 activator 150*.
For C(=C\c1ccco1)/c1nc2ccccc2[nH]1 the results were NF-kB expr up 5*, STAT3 act 84, STAT3 blocker 23, STAT1 inh -12, APP 5'UTR act 136* and STAT1 activator 111.
`O=C(O)CC(c1cccc2ccccc12)N1Cc2ccccc2C1=O` (configuration not stated) gave NF-kB expr up 1.1, STAT3 act 99, STAT3 blocker 8, STAT1 inh 0, APP 5'UTR act -13 and STAT1 activator 99.
For Cc1ccc(NC(=O)c2ccc3ccccc3n2)cc1S(=O)(=O)N(C)C the results were NF-kB expr up 1.4, STAT3 act 106, STAT3 blocker -7, STAT1 inh -36, APP 5'UTR act 73 and STAT1 activator 134*.
O=C(NCc1ccccc1)c1noc2c1CCCC2 was read as NF-kB expr up 1.4, STAT3 act 106, STAT3 blocker -1, STAT1 inh 2, APP 5'UTR act 0 and STAT1 activator 99.
Screening COc1ccc2o/c(=N/NC(=O)c3cccs3)c(C(N)=O)cc2c1 returned NF-kB expr up 0.61, STAT3 act 107, STAT3 blocker 5, STAT1 inh -42, APP 5'UTR act 43 and STAT1 activator 138*.
Screening COCCNc1oc(-c2ccc(Cl)cc2)nc1C#N returned NF-kB expr up 2.4, STAT3 act 101, STAT3 blocker 2, STAT1 inh -32, APP 5'UTR act 50 and STAT1 activator 129*.
